{"data": "Results pooled from the literature", "note": "Compare with care: the assays were run in different laboratories."}
{"SMILES": "CO[C@H]1O[C@H](COC(c2ccccc2)(c2ccccc2)c2ccccc2)[C@@H](OC(=O)c2ccc(C(C)(C)C)cc2)[C@H](OC(=O)c2ccc(C(C)(C)C)cc2)[C@H]1OC(=O)c1ccc(C(C)(C)C)cc1", "organism": "Bacillus cereus", "assay": "microbial killing, broth dilution", "measurement": "MBC", "result": "8 µg/mL"}
{"SMILES": "O=C(O)CN1C(=O)/C(=C/c2ccc(-c3ccc(N(c4ccccc4)c4ccccc4)cc3)cc2)NC1=S", "organism": "Bacillus cereus", "assay": "microbial killing, broth dilution", "test system": "ATCC10876", "measurement": "MBC", "result": "250 µg/mL"}
{"SMILES": "O=C(N[C@H](CO)[C@H](O)c1ccc([N+](=O)[O-])cc1)C(Cl)Cl", "organism": "Salmonella enterica", "assay": "microbial growth", "setting": "20 h, pH 5.5", "measurement": "MIC", "result": "2 µg/mL"}
{"SMILES": "O=C(O)CN1C(=O)/C(=C/c2ccc(-c3ccc(N(c4ccccc4)c4ccccc4)cc3)cc2)SC1=S", "organism": "Bacillus cereus", "assay": "microbial killing, broth dilution", "test system": "ATCC10876", "measurement": "MBC", "result": "31.3 µg/mL"}
{"SMILES": "COc1cc(-c2cc(=O)c3c(O)cc(O)cc3o2)ccc1O", "organism": "Helicobacter pylori", "assay": "microbial growth, broth dilution", "setting": "62.5 µg/mL", "measurement": "inhibition", "result": "100%"}
{"SMILES": "CS(=O)(=O)c1ccc([C@@H](O)[C@@H](CF)NC(=O)C(Cl)Cl)cc1", "organism": "Salmonella enterica", "assay": "microbial growth", "test system": "ENTERITIDIS", "setting": "20 h, pH 7", "measurement": "MIC", "result": "4 µg/mL"}
{"SMILES": "O=c1cc(-c2ccc(O)c(O)c2)oc2cc(O)cc(O)c12", "organism": "Helicobacter pylori", "assay": "microbial growth, broth dilution", "setting": "31.25 µg/mL", "measurement": "inhibition", "result": "100%"}
{"SMILES": "O=C1NC(=S)N/C1=C\\c1c2ccccc2c(-c2ccc(N(c3ccccc3)c3ccccc3)cc2)c2ccccc12", "organism": "Bacillus cereus", "assay": "microbial growth, broth dilution", "test system": "ATCC10876", "measurement": "MIC", "result": "> 1000 µg/mL"}
{"SMILES": "CC1(C)S[C@@H]2[C@H](NC(=O)[C@H](N)c3ccccc3)C(=O)N2[C@H]1C(=O)O", "organism": "Salmonella enterica", "assay": "microbial growth, agar dilution", "test system": "ENTERITIDIS", "setting": "26.93 µM", "measurement": "inhibition", "result": "100%"}
{"SMILES": "CN[C@H](CC(C)C)C(=O)N[C@H]1C(=O)N[C@@H](CC(N)=O)C(=O)N[C@H]2C(=O)N[C@H]3C(=O)N[C@H](C(=O)N[C@H](C(=O)O)c4cc(O)cc(O)c4-c4cc3ccc4O)[C@H](O)c3ccc(c(Cl)c3)Oc3cc2cc(c3O[C@@H]2O[C@H](CO)[C@@H](O)[C@H](O)[C@H]2O[C@H]2C[C@](C)(N)[C@H](O)[C@H](C)O2)Oc2ccc(cc2Cl)[C@H]1O", "organism": "Bacillus cereus", "assay": "microbial growth, broth dilution", "test system": "ATCC10876", "measurement": "MIC", "result": "0.98 µg/mL"}
{"SMILES": "Cc1cc(NS(=O)(=O)c2ccc(N)cc2)no1", "organism": "Salmonella enterica", "assay": "microbial growth", "test system": "F98, TYPHIMURIUM", "setting": "20 h, pH 7.2", "measurement": "MIC", "result": "64 µg/mL"}
{"SMILES": "O=C1NC(=S)N/C1=C\\c1ccc(-c2ccc(N(c3ccccc3)c3ccccc3)cc2)cc1", "organism": "Bacillus cereus", "assay": "microbial growth, broth dilution", "test system": "ATCC10876", "measurement": "MIC", "result": "> 1000 µg/mL"}
{"SMILES": "C[C@@H](O)[C@H]1C(=O)N2C(C(=O)O)=C(S[C@@H]3CN[C@H](C(=O)N(C)C)C3)[C@H](C)[C@H]12", "organism": "Salmonella enterica", "assay": "microbial growth, broth dilution", "setting": "clinical isolate", "measurement": "MIC", "result": "≤ 0.5 µg/mL"}
{"SMILES": "O=C(O)c1cn(C2CC2)c2cc(N3CCNCC3)c(F)cc2c1=O", "organism": "Salmonella enterica", "assay": "microbial growth", "test system": "ENTERITIDIS", "setting": "20 h, pH 7.2", "measurement": "MIC", "result": "0.0156 µg/mL"}
{"SMILES": "COC(=O)c1ccc(O)cc1", "organism": "Helicobacter pylori", "assay": "microbial growth, broth dilution", "setting": "15.63 µg/mL", "measurement": "inhibition", "result": "100%"}
{"SMILES": "COc1cc(Cc2cnc(N)nc2N)cc(OC)c1OC", "organism": "Salmonella enterica", "assay": "microbial growth", "test system": "F98, TYPHIMURIUM", "setting": "20 h, pH 7.2", "measurement": "MIC", "result": "0.25 µg/mL"}
{"SMILES": "O=c1cc(-c2ccc(O)cc2)oc2cc(O)cc(O)c12", "organism": "Helicobacter pylori", "assay": "microbial growth, broth dilution", "setting": "125 µg/mL", "measurement": "inhibition", "result": "100%"}
{"SMILES": "[H]/N=C(/N)N[C@H]1[C@H](O)[C@@H](O)[C@H](O[C@@H]2O[C@@H](C)[C@](O)(C=O)[C@H]2O[C@@H]2O[C@@H](CO)[C@H](O)[C@@H](O)[C@@H]2NC)[C@@H](N/C(N)=N\\[H])[C@@H]1O", "organism": "Salmonella enterica", "assay": "microbial growth", "setting": "20 h, pH 7.2", "measurement": "MIC", "result": "8 µg/mL"}
{"SMILES": "COc1cc([C@H]2OC[C@H]3[C@@H]2CO[C@@H]3c2cc(OC)c(O)c(OC)c2)cc(OC)c1O", "organism": "Helicobacter pylori", "assay": "microbial growth, broth dilution", "setting": "31.25 µg/mL", "measurement": "inhibition", "result": "100%"}
{"SMILES": "CN(C)[C@@H]1C(O)=C(C(N)=O)C(=O)[C@@]2(O)C(O)=C3C(=O)c4c(O)cccc4[C@@](C)(O)[C@H]3C[C@@H]12", "organism": "Salmonella enterica", "assay": "microbial growth", "test system": "F98, TYPHIMURIUM", "setting": "20 h, pH 7", "measurement": "MIC", "result": "1 µg/mL"}
{"SMILES": "O=C(O)CN1C(=O)/C(=C/c2c3ccccc3c(-c3ccc(N(c4ccccc4)c4ccccc4)cc3)c3ccccc23)NC1=S", "organism": "Bacillus cereus", "assay": "microbial killing, broth dilution", "test system": "ATCC10876", "measurement": "MBC", "result": "> 1000 µg/mL"}
{"SMILES": "CO/N=C(\\C(=O)N[C@@H]1C(=O)N2C(C(=O)O)=C(CSc3nc(=O)c(=O)[nH]n3C)CS[C@H]12)c1csc(N)n1", "organism": "Salmonella enterica", "assay": "microbial growth", "test system": "ENTERITIDIS", "setting": "20 h, pH 7", "measurement": "MIC", "result": "0.0625 µg/mL"}
{"SMILES": "CC[C@H]1OC(=O)[C@H](C)[C@@H](O[C@H]2C[C@@](C)(OC)[C@@H](O)[C@H](C)O2)[C@H](C)[C@@H](O[C@@H]2O[C@H](C)C[C@H](N(C)C)[C@H]2O)[C@](C)(OC)C[C@@H](C)C(=O)[C@H](C)[C@@H](O)[C@]1(C)O", "organism": "Helicobacter pylori", "assay": "microbial growth, broth dilution", "setting": "62.5 µg/mL", "measurement": "inhibition", "result": "100%"}
{"SMILES": "O=C(O)CN1C(=O)/C(=C/c2c3ccccc3c(-c3ccc(N(c4ccccc4)c4ccccc4)cc3)c3ccccc23)SC1=S", "organism": "Bacillus cereus", "assay": "microbial growth, broth dilution", "test system": "ATCC10876", "measurement": "MIC", "result": "> 1000 µg/mL"}
{"SMILES": "O=C(N/N=C/c1ccc([N+](=O)[O-])o1)c1ccc(O)cc1", "organism": "Salmonella enterica", "assay": "microbial growth", "test system": "ATCC13311 TYPHIMURIUM", "measurement": "MIC90", "result": "0.98 µg/mL"}
